In brackets after ≈: the same amount, converted by molar mass.
Legend:
[1] = test system: Mycobacterium tuberculosis; experiment: Antibacterial activity against wild type Mycobacterium tuberculosis CDC1551 incubated for 10 days by resazurin dye based microtiter plate assay; assay type: functional; settings: CDC1551, 240 h, time 10 day
Summary of the method: (§1)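 MIC in 7H9-ADC-Tween 80 medium. Strains (CDC1551 WT, rv0443 KO) grown to mid-log (OD600 ~0.8), diluted to OD600 0.01, exposed to serial antibiotic dilutions for 10 days at 37 °C; MIC read by resazurin blue test.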

[2] = test system: Mycobacterium tuberculosis; experiment: Antibacterial activity against Mycobacterium tuberculosis rv0443 knockout strain incubated for 10 days by resazurin dye based microtiter plate assay; assay type: functional; settings: rv0443, 240 h, time 10 day; summary of the method: as §1

With `CO[C@H]1/C=C/O[C@@]2(C)Oc3c(C)c(O)c4c(O)c(c(/C=N/N5CCN(C)CC5)c(O)c4c3C2=O)NC(=O)/C(C)=C\C=C\[C@H](C)[C@H](O)[C@@H](C)[C@@H](O)[C@@H](C)[C@H](OC(C)=O)[C@@H]1C` [RIFAMPIN] the MIC [1] was 2.5 ng/mL (≈ 3.04 nM) and the MIC [2] was 2.5 ng/mL (≈ 3.04 nM).

Reference: ChEMBL document CHEMBL5252635, “The Mycobacterium tuberculosis mycothiol S-transferase is divalent metal-dependent for mycothiol binding and transfer” (2023)
